This note sets out measurements from ChEMBL document CHEMBL1126019, “Synthesis, stability, and biological evaluation of water-soluble prodrugs of a new echinocandin lipopeptide. Discovery of a potential clinical agent for the treatment of systemic candidiasis and Pneumocystis carinii pneumonia (PCP)” (J Med Chem, 1992).

For assay [1], the system named is Candida albicans. Put plainly: (§1) Minimum fungicidal concentration against Candida albicans MY 1028. Format: functional, organism-based. An outline of the steps:
(§2)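 Clinical isolates in yeast nitrogen base with 1% dextrose, inoculated with about 5×10^3 CFU per well. Drug was tested by 2-fold serial dilution from 128 to 0.06 µg/mL, with growth for 24 h at 35 °C. 1.5-µL aliquots were then spotted onto Sabouraud dextrose agar and incubated at 35 °C for 24 h. MFC was the lowest concentration giving fewer than five colonies per spot. Duplicate determinations.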

The next assay relates to Candida parapsilosis. In words: (§3) Minimum fungicidal concentration against Candida parapsilosis MY 1010. The assay is classed as functional, organism-based. An outline of the steps: as §2
Another assay deals with Candida tropicalis. Put plainly: (§4) Minimum fungicidal concentration against Candida tropicalis MY 1012. The assay is classed as functional, organism-based. The method in brief:
as §2

The next assay is filed under the species Homo sapiens. Put plainly: Hemolytic potential was determined as the minimum lytic concentration against human red blood cells. Format: functional, cell-based. The method in brief: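 Compounds were serially diluted in water containing 10% DMSO and added to whole human blood, then incubated 2 h at 37 °C. Red cell lysis was scored visually, and the lowest lytic concentration was recorded.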

For a further assay, the species on record is Mus musculus. In words: Minimum effect dose required to reduce the number of colony forming units in per gram kidney of mice after being challenged, by tail vein injection, with 5 X l0e4 cells of Candida albicans (MY 1055). Format: functional. An outline of the steps:
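DBA/2 mice (5 per dose level) were infected intravenously and dosed ip with vehicle sham or 1.5, 3.0 or 6.0 mg/kg twice daily for 4 days. On day 7 post-infection, kidneys were cultured on SDA (35 °C, 24 h) and CFU/g counted. MED99 is the dose giving ≥99% CFU/g reduction versus vehicle sham.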

For a further assay, the species on record is Rattus norvegicus. In words: Minimum effect dose required to reduce the number of alveolor cyst load in rat Pneumocystis carinii pneumonia assay. The assay is classed as functional. An outline of the steps: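 Immunosuppressed Sprague-Dawley rats with confirmed infection (5 per dose level) were dosed subcutaneously, 0.15 and 0.60 mg/kg twice daily for 4 days. On day 5, lungs were homogenized and cysts counted microscopically in a known amount of homogenate. MED90 is the dose giving ≥90% cyst reduction versus vehicle sham controls.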

The nature of assay [2]: Inhibitory activity against glucan synthesis. The assay is classed as functional.
Assay [3] relates to Candida albicans. In words: (§5) Minimum fungicidal concentration against Candida albicans MY 1055. The assay is classed as functional, organism-based. An outline of the steps:
as §2

For assay [4], the system named is Fungi. The description is as §1. The assay is classed as functional, organism-based. An outline of the steps:
as §2

In assay [5] the test system is Fungi. The description is as §3. The assay is classed as functional, organism-based. An outline of the steps: as §2
The subject of assay [6] is Fungi. The assay is described as §4. The assay is classed as functional, organism-based. The method in brief: as §2
Assay [7] concerns Fungi. Put plainly: Minimum fungicidal concentration against Candida pseudotropicalis MY 1100. The assay is classed as functional, organism-based. An outline of the steps:
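Clinical isolates were inoculated at about 5×10^3 CFU into yeast nitrogen base with 1% dextrose, with drug in 2-fold dilutions from 128 to 0.06 µg/mL, and grown 24 h at 35 °C. Then 1.5 µL aliquots were spotted on Sabouraud dextrose agar and held 24 h at 35 °C. MFC is the lowest concentration giving fewer than five colonies per spot, from duplicate determinations.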

The test system of assay [8] is Fungi. The assay is described as §5. Format: functional, organism-based. An outline of the steps:
as §2

Each structure is given as a SMILES string. Numbered stars: 1 amine (or outer) side, 2 acyl side, 3 side chain; on linkers, the order of the positions; unused ones are H or OH. Bridge positions count the residues as written; N and C are the ends. Square brackets hold non-standard residues; d marks the D form. Peptide text beside a SMILES is read from it. * marks the point of attachment. Orn(4R-OH,5R-OH) = O=C([C@H](C[C@@H](O)[C@@H](O)N[*:3])N[*:1])[*:2]; hTyr(3S-OH,4S-OH) = N[C@H](C(=O)O)[C@H](O)[C@@H](O)c1ccc(O)cc1; Pro(3S-OH,4S-Me) = C[C@H]1CN[C@H](C(=O)O)[C@H]1O; Benzoyl(4-octyloxy) = CCCCCCCCOc1ccc(C(=O)*)cc1; Hyp = O=C(O)[C@@H]1C[C@@H](O)CN1

What is called IC50 is the point on the concentration scale where inhibition reaches its midpoint. A lower IC50 goes with greater potency in that assay. Turning to `CCCCCCCCOc1ccc(C(=O)N[C@H]2C[C@@H](O)[C@@H](O)NC(=O)[C@@H]3[C@@H](O)[C@@H](C)CN3C(=O)[C@H]([C@@H](C)O)NC(=O)[C@H]([C@H](O)[C@@H](O)c3ccc(O)cc3)NC(=O)[C@@H]3C[C@@H](O)CN3C(=O)[C@H]([C@@H](C)O)NC2=O)cc1` [CILOFUNGIN] ({Benzoyl(4-octyloxy)}-[Orn(4R-OH,5R-OH)]T[Hyp][hTyr(3S-OH,4S-OH)]T[Pro(3S-OH,4S-Me)]; lactam 1-C), the Concentration in the assay with Candida albicans [1] is 0.5 µg/mL; in the assay with Candida parapsilosis, 16 µg/mL; in the assay with Candida tropicalis it was 0.25 µg/mL; in the assay filed under Homo sapiens, more than 400 µg/mL; with Candida albicans [3], 0.5 µg/mL. In the assay filed under Mus musculus, this molecule returned an MED99 of 3 mg/kg. In addition, in the assay filed under Rattus norvegicus, the MED90 was more than 2.5 mg/kg. In assay [2], this molecule returned an IC50 of 1000 nM.

On to `CCC(C)CC(C)CCCCCCCCC(=O)N[C@H]1C[C@@H](O)[C@@H](O)NC(=O)[C@@H]2[C@@H](O)CCN2C(=O)[C@H]([C@@H](O)CC(N)=O)NC(=O)[C@H]([C@H](O)[C@@H](O)c2ccc(OC(=O)OCCN(C)C)cc2)NC(=O)[C@@H]2C[C@@H](O)CN2C(=O)[C@H]([C@H](C)O)NC1=O` (stereo not given in full), for which the Concentration with Fungi [4] came to 0.125 µg/mL; with Fungi [5] it was 2 µg/mL; with Fungi [6] it was 0.125 µg/mL; in the assay on Fungi [7], 1 µg/mL; in the assay filed under Homo sapiens, 50 µg/mL; with Fungi [8] it was 0.25 µg/mL. Moreover, the midpoint of inhibition in assay [2], the IC50, lay at 100 nM.
